Laboratory results taken from ChEMBL document CHEMBL1150405, “Structure-activity study of endomorphin-2 analogs with C-terminal modifications by NMR spectroscopy and molecular modeling” (Bioorg Med Chem, 2008).

Key:
[1] = biological target: Mu-type opioid receptor (Rattus norvegicus, UniProt P33535); test: Displacement of [3H]DAMGO from mu opioid receptor in rat brain membrane; assay type: cell membranes
Procedure, shortened: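 Wistar rat brain membranes (cerebellum removed) in 50 mM Tris–HCl, pH 7.4. [³H]DAMGO at 0.5 nM with varying peptide concentrations for 1 h at 25 °C in a rotating incubator. Stopped by vacuum filtration through GF/C filters, washed three times with ice-cold buffer, then scintillation counted. Nonspecific binding taken with naloxone. Duplicates, repeated at least three times; Ki derived.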

[2] = Selectivity ratio of IC50 for guinea pig ileum to IC50 for mouse vas deferens assay; assay type: tissue-based
[3] = biological target: Delta-type opioid receptor (Rattus norvegicus, UniProt P33533); test: Displacement of [3H]DPDPE from delta opioid receptor in rat brain membrane; assay type: cell membranes
Procedure, shortened: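 Wistar rat brain membranes (cerebellum removed) in 50 mM Tris–HCl, pH 7.4. [³H]DPDPE at 1 nM with varying peptide concentrations for 3 h at 25 °C in a rotating incubator. GF/C vacuum filtration, three ice-cold buffer washes, scintillation counting. Naloxone defined nonspecific binding. Duplicates, repeated at least three times; Ki calculated.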

[4] = biological target: Mu-opioid receptor (Cavia porcellus, UniProt Q8CGM4); test: Agonist activity at mu opioid receptor in guinea pig ileum assessed as inhibition of electrically-stimulated contraction; assay type: functional, tissue-based
Procedure, shortened: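 Guinea pig ileum in a 10-ml bath of Krebs–Henseleit solution at 37 °C, aerated with 95% O₂/5% CO₂. Twitches evoked by 0.1-Hz, 50-V, 0.5-ms rectangular pulses; isometric recording. […] Arithmetic mean of five to eight measurements.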

[5] = species: Rattus norvegicus; test: Selectivity ratio of Ki for delta opioid receptor to Ki for mu opioid receptor in rat brain membrane; assay type: cell membranes
[6] = biological target: Delta-type opioid receptor (Mus musculus, UniProt P32300); test: Agonist activity at delta opioid receptor in mouse vas deferens assessed as inhibition of electrically-stimulated contraction; assay type: functional, tissue-based
Procedure, shortened: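 Mouse vas deferens held at 36 °C in aerated (95% O₂/5% CO₂) Krebs–Henseleit, 10-ml bath. Pulse pairs (1-ms width, 100 ms apart, 9 V/cm supramaximal) repeated every 10 s; isometric twitch recording.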

Chain of Mu-type opioid receptor (P33535 whole entry): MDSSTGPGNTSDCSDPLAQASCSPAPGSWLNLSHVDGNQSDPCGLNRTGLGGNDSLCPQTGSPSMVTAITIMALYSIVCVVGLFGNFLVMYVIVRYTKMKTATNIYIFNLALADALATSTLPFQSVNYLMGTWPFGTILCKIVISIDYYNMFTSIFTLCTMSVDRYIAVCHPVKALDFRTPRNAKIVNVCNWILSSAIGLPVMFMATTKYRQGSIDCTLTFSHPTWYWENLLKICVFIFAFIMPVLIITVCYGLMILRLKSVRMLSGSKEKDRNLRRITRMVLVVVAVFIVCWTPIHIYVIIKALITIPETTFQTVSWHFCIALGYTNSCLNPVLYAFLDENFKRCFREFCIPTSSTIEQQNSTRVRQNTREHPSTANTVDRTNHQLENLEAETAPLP
Chain of Mu-opioid receptor (Q8CGM4 whole entry): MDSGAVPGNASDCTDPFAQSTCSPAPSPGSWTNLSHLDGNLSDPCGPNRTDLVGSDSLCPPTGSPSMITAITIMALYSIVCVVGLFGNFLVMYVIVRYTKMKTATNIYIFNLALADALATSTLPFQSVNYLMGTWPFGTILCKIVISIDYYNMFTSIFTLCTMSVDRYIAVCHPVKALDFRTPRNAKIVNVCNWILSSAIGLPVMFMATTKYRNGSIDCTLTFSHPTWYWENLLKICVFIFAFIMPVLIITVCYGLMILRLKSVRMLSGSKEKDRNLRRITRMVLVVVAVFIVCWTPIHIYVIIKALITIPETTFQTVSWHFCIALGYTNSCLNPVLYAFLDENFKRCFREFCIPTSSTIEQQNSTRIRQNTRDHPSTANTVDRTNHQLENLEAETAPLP
Chain of Delta-type opioid receptor (Mus musculus, UniProt P32300) (P32300 whole entry): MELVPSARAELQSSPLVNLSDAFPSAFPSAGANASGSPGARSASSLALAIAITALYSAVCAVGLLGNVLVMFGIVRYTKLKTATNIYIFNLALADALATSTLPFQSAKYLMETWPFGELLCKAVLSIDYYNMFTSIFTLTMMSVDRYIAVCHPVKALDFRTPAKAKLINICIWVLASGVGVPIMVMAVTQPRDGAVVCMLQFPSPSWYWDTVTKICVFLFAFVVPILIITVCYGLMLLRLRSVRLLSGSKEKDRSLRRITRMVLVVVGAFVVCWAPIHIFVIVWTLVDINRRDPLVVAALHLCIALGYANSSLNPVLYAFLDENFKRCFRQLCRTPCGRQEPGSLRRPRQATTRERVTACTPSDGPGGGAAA
Chain of Delta-type opioid receptor (Rattus norvegicus, UniProt P33533) (P33533 whole entry): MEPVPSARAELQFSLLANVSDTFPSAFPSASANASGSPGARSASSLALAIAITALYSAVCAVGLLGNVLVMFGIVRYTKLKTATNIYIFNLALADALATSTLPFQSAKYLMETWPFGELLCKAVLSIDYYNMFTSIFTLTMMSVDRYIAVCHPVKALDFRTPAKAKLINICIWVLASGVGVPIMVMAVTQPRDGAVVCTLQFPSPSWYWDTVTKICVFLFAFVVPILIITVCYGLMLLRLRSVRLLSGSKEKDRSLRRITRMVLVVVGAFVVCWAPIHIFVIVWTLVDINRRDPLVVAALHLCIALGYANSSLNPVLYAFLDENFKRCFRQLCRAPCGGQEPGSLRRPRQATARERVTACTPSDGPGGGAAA

SMILES	Ki [1] [nM]	IC50 ratio (guinea pig ileum / mouse vas deferens) [2]	Ki [3] [nM]	IC50 [4] [nM]	Ratio Ki [5]	IC50 [6] [nM]
COC(=O)[C@H](Cc1ccccc1)NC(=O)[C@H](Cc1ccccc1)NC(=O)[C@@H]1CCCN1C(=O)[C@@H](N)Cc1ccc(O)cc1	9.07	1.1	> 10000	42.1	> 1100	
CC(C)(C)OC(=O)[C@H](Cc1ccccc1)NC(=O)[C@H](Cc1ccccc1)NC(=O)[C@@H]1CCCN1C(=O)[C@@H](N)Cc1ccc(O)cc1	50.3	40.5	247	3000	4.9	74.1
CCOC(=O)[C@H](Cc1ccccc1)NC(=O)[C@H](Cc1ccccc1)NC(=O)[C@@H]1CCCN1C(=O)[C@@H](N)Cc1ccc(O)cc1	15	1	2940	64.4	196	63.7
NNC(=O)[C@H](Cc1ccccc1)NC(=O)[C@H](Cc1ccccc1)NC(=O)[C@@H]1CCCN1C(=O)[C@@H](N)Cc1ccc(O)cc1	9.35	0.71	> 10000	132	> 1070	
N[C@@H](Cc1ccc(O)cc1)C(=O)N1CCC[C@H]1C(=O)N[C@@H](Cc1ccccc1)C(=O)N[C@H](CO)Cc1ccccc1	6.34	1	> 10000	29.3	> 1580	29.2
CN(C)C(=O)[C@H](Cc1ccccc1)NC(=O)[C@H](Cc1ccccc1)NC(=O)[C@@H]1CCCN1C(=O)[C@@H](N)Cc1ccc(O)cc1	273	0.66	> 10000	1810	> 36.7	2720
CNC(=O)[C@H](Cc1ccccc1)NC(=O)[C@H](Cc1ccccc1)NC(=O)[C@@H]1CCCN1C(=O)[C@@H](N)Cc1ccc(O)cc1	29.2	2.5	8470	136	290	54.6
